Reference: ChEMBL document CHEMBL1148625, “3-(1,1-dioxo-2H-(1,2,4)-benzothiadiazin-3-yl)-4-hydroxy-2(1H)-quinolinones, potent inhibitors of hepatitis C virus RNA-dependent RNA polymerase” (J Med Chem, 2006)

Columns and labels:
[1] = Cmax in Sprague-Dawley rat at 1.3 mg/kg, iv or 3.4 mg/kg, po; format: ADME, organism-based; settings: in vivo
Procedure, shortened: (§1)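 Single intravenous or oral doses given to Sprague-Dawley rats. Values are reported as means: Cmax (ng/mL), half-life (min), plasma clearance (mL/min/kg), steady-state volume of distribution (L/kg) and oral bioavailability F (%).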

[2] = Volume of distribution in Beagle dog at 0.8 mg/kg, iv or 4.0 mg/kg, po; format: ADME, organism-based, Canis lupus familiaris; settings: in vivo, read-out: Vdss
Procedure, shortened: (§2)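 Single-dose study, with separate intravenous and oral administrations at the listed mg/kg. Plasma concentrations were followed over time, and mean values were derived for Cmax, T1/2, clearance (mL/min/kg), Vdss (L/kg) and oral bioavailability (%).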

[3] = Clearance in Sprague-Dawley rat at 1.3 mg/kg, iv or 3.4 mg/kg, po; format: ADME, organism-based; settings: in vivo; procedure, shortened: as §1
[4] = system: Hepatitis C virus; assay: Protein binding in Huh7 cells using HCV 1b replicon by a replicon cell assay in presence of HSA; format: functional, organism-based, Hepacivirus hominis; settings: genotype 1b, Huh-7
[5] = Volume of distribution in Sprague-Dawley rat at 1.3 mg/kg, iv or 3.4 mg/kg, po; format: ADME, organism-based; settings: in vivo, read-out: Vdss; procedure, shortened: as §1
[6] = Cmax in cynomolgus monkey at 0.8 mg/kg, iv or 4.0 mg/kg, po; format: ADME, organism-based, Macaca fascicularis; settings: in vivo; procedure, shortened: as §2
[7] = Oral bioavailability in cynomolgus monkey at 0.8 mg/kg, iv or 4.0 mg/kg, po; format: ADME, organism-based, Macaca fascicularis; settings: in vivo; procedure, shortened: as §2
[8] = target: T1, RNA-directed RNA polymerase (Hepacivirus hominis, UniProt O39930); assay: Inhibitory activity against HCV 1a NS5B RNA polymerase
[9] = target: Cytochrome P450 3A4 (Homo sapiens, UniProt P08684); assay: Effect on CYP3A4 induction; format: ADME
[10] = Volume of distribution in cynomolgus monkey at 0.8 mg/kg, iv or 4.0 mg/kg, po; format: ADME, organism-based, Macaca fascicularis; settings: in vivo, read-out: Vdss; procedure, shortened: as §2
[11] = target: RNA-directed RNA polymerase (Hepacivirus hominis) (UniProt O39930); assay: Inhibition of HCV RNA replication in Huh7 cells; format: functional, cell-based; settings: Huh-7
Procedure, shortened: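 Huh-7 subgenomic replicon cells were seeded at 3 × 10³/well in DMEM with 10% FCS, 1% NEAA and 1 mg/mL G418, and allowed 4 h to attach. Eleven 2.5-fold DMSO dilutions were added (final 10,000 to 1.0 nM) and cells incubated 40 h. Neo RNA was measured by TaqMan RT-PCR, normalised to cyclophilin against DMSO controls; n = 8 wells per dilution.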

[12] = target: DNA polymerase beta (Homo sapiens, UniProt P06746); assay: Inhibitory activity against human DNA-polymerase-beta
[13] = target: T1, RNA-directed RNA polymerase; assay: Inhibitory activity against HCV 2a NS5B RNA polymerase; set-up: species or system Hepatitis C virus genotype 2
[14] = target: Genome polyprotein (GB virus-B, UniProt Q69422); assay: Inhibitory activity against virus GBV-B polymerase
[15] = Oral bioavailability in Sprague-Dawley rat at 1.3 mg/kg, iv or 3.4 mg/kg, po; format: ADME, organism-based; settings: in vivo; procedure, shortened: as §1
[16] = target: T2, DNA polymerase alpha catalytic subunit (Homo sapiens, UniProt P09884); assay: Inhibitory activity against human DNA-polymerase-alpha
T2 sequence (P09884 whole entry): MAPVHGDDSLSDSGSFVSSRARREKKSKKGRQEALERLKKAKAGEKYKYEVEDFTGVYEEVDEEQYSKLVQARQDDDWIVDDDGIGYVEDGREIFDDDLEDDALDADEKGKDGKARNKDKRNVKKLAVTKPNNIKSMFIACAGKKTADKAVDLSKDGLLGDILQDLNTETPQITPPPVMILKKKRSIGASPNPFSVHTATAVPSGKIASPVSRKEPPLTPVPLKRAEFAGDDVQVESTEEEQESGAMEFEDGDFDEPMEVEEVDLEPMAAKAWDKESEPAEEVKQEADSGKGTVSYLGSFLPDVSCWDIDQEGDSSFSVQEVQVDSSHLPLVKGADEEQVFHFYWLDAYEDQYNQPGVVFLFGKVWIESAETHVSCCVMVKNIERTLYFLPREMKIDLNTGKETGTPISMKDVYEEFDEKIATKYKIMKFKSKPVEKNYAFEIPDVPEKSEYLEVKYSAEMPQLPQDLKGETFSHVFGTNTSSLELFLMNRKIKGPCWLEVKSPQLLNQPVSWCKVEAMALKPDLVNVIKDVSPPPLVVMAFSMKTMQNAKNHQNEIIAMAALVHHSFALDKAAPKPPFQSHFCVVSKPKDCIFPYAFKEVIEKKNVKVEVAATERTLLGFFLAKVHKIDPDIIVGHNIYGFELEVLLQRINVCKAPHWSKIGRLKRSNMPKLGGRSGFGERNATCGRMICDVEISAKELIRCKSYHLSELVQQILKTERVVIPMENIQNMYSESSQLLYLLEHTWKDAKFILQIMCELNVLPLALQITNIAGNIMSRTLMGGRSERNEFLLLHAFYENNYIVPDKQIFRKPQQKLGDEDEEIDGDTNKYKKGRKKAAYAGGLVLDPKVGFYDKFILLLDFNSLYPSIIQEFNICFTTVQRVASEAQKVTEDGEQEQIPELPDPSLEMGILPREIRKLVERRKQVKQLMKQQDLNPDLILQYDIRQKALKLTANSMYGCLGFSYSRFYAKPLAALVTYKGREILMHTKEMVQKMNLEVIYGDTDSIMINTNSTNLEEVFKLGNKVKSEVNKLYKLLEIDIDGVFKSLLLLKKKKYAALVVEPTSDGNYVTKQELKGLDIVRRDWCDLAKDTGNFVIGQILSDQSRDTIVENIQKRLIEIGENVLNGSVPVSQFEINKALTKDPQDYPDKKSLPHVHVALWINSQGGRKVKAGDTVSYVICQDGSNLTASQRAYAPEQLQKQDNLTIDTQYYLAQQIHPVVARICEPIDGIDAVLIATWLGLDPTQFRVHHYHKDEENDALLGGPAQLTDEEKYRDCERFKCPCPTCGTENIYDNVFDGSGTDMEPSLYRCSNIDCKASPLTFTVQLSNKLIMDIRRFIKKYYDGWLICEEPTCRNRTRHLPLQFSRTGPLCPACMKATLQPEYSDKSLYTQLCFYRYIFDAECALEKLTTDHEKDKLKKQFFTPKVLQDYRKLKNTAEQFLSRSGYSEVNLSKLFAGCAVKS

[17] = Oral bioavailability in Beagle dog at 0.8 mg/kg, iv or 4.0 mg/kg, po; format: ADME, organism-based, Canis lupus familiaris; settings: in vivo; procedure, shortened: as §2
[18] = Cmax in Beagle dog at 0.8 mg/kg, iv or 4.0 mg/kg, po; format: ADME, organism-based, Canis lupus familiaris; settings: in vivo; procedure, shortened: as §2
[19] = target: T1, RNA-directed RNA polymerase; assay: Inhibitory activity against HCV 1b NS5B RNA polymerase; set-up: species or system Hepatitis C virus subtype 1b
Procedure, shortened: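 Scintillation proximity polymerase assay with HCV NS5B (genotype 1b, J4 strain, Δ21 construct) at 50 or 10 nM. The reaction used [α-33P]GTP and GTP with 5′-biotinylated oligo(rG13)/poly(rC) in 20 mM Tris-Cl pH 7.5 containing MgCl2, KCl, DTT and 0.05% BSA. It ran 2 h at 25 °C, was stopped with an equal volume of 100 mM EDTA, then captured on streptavidin FlashPlates and counted; n = 4.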

T1 sequence (O39930 whole entry): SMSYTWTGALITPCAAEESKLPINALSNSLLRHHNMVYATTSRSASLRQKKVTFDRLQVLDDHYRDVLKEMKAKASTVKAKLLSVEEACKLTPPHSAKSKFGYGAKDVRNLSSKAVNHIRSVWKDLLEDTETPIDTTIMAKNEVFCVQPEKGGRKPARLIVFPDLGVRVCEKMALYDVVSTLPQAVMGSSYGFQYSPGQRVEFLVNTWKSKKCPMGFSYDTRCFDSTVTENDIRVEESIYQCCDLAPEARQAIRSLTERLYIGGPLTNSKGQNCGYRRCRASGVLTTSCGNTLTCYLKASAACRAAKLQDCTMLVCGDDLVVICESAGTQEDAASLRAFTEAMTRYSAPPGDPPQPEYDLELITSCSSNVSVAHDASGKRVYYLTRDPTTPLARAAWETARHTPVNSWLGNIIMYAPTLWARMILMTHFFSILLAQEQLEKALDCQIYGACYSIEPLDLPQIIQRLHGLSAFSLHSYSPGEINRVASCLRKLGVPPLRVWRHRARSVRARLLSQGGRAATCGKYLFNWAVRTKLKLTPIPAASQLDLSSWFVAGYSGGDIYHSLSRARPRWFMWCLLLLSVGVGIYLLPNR
RNA-directed RNA polymerase (Hepacivirus hominis), sequence (O39930 1-591): as the sequence (O39930 whole entry) above
Genome polyprotein, sequence (Q69422 2275-2864 limits assumed): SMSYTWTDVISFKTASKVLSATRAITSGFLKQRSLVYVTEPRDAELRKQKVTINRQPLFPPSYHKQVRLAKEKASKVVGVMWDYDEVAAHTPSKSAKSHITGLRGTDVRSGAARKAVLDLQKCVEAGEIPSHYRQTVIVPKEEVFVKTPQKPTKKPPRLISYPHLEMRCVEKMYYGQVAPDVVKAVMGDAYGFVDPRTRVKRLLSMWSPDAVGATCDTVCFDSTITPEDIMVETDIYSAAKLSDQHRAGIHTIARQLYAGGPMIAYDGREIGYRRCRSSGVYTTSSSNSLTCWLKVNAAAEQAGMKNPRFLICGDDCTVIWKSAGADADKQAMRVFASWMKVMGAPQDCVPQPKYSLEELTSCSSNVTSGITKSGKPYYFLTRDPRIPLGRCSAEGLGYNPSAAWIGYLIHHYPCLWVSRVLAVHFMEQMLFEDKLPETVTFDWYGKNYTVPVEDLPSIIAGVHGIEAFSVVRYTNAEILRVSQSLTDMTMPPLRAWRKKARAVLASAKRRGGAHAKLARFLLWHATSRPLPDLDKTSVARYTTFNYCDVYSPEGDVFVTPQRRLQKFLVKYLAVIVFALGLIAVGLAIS
Cytochrome P450 3A4, sequence (P08684 whole entry): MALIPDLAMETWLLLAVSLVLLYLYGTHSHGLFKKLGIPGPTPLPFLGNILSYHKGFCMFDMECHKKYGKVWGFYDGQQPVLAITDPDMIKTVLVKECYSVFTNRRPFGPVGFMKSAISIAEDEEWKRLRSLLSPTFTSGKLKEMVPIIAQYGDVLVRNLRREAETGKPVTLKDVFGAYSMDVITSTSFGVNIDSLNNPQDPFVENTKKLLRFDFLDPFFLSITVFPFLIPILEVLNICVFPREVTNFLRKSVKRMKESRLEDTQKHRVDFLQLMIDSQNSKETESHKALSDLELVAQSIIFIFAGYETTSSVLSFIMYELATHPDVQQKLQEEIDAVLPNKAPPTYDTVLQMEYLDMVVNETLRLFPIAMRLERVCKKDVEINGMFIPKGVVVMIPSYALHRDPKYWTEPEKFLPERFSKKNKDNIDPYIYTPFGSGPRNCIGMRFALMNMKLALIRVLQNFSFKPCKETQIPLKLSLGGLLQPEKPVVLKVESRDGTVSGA

`O=c1c(C2=Nc3ccccc3S(=O)(=O)N2)c(O)c2cc(F)ccc2n1CCC1CC1` gave a Cmax [1] of 4140 ng/mL, a Vd [2] of 0.15 L/kg and a clearance [3] of 1.4 mL/min/kg. For the same molecule, the EC50 [4] was 13000 nM, the Vd [5] was 0.36 L/kg and the Cmax [6] was 5440 ng/mL. The bioavailability [7] was > 53%, the IC50 [8] was 49 nM and the Activity [9] was “Active”. The Vd [10] was 0.11 L/kg, the EC90 [11] was 207 nM and the IC50 [12] was > 50000 nM. For the same molecule, the IC50 [13] was 13 nM, the IC50 [14] was > 50000 nM and the bioavailability [15] was 44%. For the same molecule, the IC50 [16] was > 50000 nM, the bioavailability [17] was > 35% and the Cmax [18] was 4460 ng/mL. For the same molecule, the IC50 [19] was 10 nM.
